Hits are enriched below; roughly 4.6% of the tested compounds scored in any of these assays.
CHO parental Ca – counter-screen for OX1R antagonists: effect in parental CHO cells; parental CHO-K1, ATP-induced calcium, Fluo-8 fluorescence; inhibition, % at 5.6 µM; 330,000 compounds, 0.63% hits; AID 463079;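 active means inhibition above that plate's mean sample inhibition plus 3 SD, cut at about 26% in these data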;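 further: 0% = ATP-challenged DMSO wells and 100% = DMSO wells without ATP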
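Assay system: untransfected parental CHO cell line. Also added: ATP agonist challenge. Dosing: one dose, 5.6 µM nominal. Measured by: Fluo-8 fluorescence. Read-out: % inhibition. Benchmarks: ATP wells versus no-ATP DMSO wells. Repeats: no replicates.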
OX1R antag-1 – OX1R (human) antagonism; inhibition, % at 6.6 µM; 330,000 compounds, 1.8% hits; OX1R-expressing cells, FRET antagonist read-out; in the data active means inhibition mostly above about 38%, no sharp cut-off; inactive means mostly below about 40%;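 further: 0% = agonist challenge alone and 100% = reference antagonist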
TAAR1 antag – antagonists of human TAAR1; Q96RJ0; CHO RD-HGA16 TAAR1, Fluo-8 calcium fluorescence, antagonist; inhibition, % at 3 µM; 360,000 compounds, 1.5% hits;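 active means inhibition above a per-plate cutoff, the mean inhibition of test compounds on that plate plus 3 SD, cut at about 49% in these data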;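 further: 0% = DMSO plus EC80 beta-PEA response and 100% = DMSO alone without agonist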
Target sequence (Q96RJ0 whole entry, looked up): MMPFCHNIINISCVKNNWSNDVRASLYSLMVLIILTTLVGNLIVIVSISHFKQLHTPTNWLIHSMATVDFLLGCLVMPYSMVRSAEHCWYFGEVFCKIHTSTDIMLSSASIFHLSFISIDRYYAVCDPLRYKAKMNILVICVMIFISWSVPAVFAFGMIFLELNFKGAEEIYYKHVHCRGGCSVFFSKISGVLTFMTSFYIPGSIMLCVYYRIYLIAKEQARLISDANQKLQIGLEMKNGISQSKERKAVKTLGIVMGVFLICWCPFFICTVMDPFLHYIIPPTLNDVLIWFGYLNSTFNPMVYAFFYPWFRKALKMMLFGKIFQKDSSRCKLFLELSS
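Test system: RD-HGA16 CHO cells with stable hTAAR1 and Gα16 / Probe or stimulus: EC80 β-phenethylamine stimulus / Times: seeding 17-24 h prior, 75-min 37 °C, 30-min RT dye loading / Detection: Fluo-8 calcium-sensitive fluorescence / Read-out basis: % inhibition scaled between DMSO and EC80 PEA controls / Repeats: singlicate, one well per test compound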
OX1R antag-2 – human HCRTR1 antagonism; O43613; CHO/OX1R cells, Fluo-8 calcium fluorescence, orexin A; inhibition, % at 5 µM; 330,000 compounds, 0.43% hits;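 active means inhibition above its plate's threshold, mean inhibition of all tested compounds on the plate plus 3 SD, cut at about 37% in these data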;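 further: 0% = orexin A challenge wells and 100% = SB-334867-A antagonist wells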
GPR7 antag – human neuropeptides B/W receptor 1 antagonism | GPR7-expressing cells, fluorescence antagonist assay | AID 1861 | 290,000 compounds, 1.1% hits | inhibition, % at 4.4 µM; in the data active means inhibition above about 16%, passing the limit was not always enough;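 further: cells stimulated with the agonist NPW; 0% = agonist with vehicle and 100% = vehicle without agonist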
Target sequence (P48145 whole entry, looked up): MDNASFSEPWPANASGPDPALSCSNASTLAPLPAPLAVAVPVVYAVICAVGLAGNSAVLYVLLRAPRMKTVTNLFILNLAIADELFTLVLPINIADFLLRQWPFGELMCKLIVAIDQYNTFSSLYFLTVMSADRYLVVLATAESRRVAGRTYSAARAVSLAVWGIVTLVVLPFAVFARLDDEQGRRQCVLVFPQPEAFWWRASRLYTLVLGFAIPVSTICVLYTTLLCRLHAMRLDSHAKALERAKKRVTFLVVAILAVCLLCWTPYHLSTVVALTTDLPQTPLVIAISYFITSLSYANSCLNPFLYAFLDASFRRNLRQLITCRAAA
TAAR1 ag – agonists of human TAAR1; Q96RJ0; CHO RD-HGA16 TAAR1, Fluo-8 calcium fluorescence; vehicle wells 0%, saturating PEA agonist 100%; activation, % at 3 µM; 360,000 compounds, 0.99% hits;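 active means activation above the mean activation of all test compounds in the run plus 3 SD, cut at about 38% in these data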
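test system = CHO RD-HGA16 cells carrying human TAAR1 plus Gα16 | schedule = 17-24 h seeding, 75 min 37 °C dye, 30 min RT | compound dosing = 3 µM single concentration | control set = DMSO and PEA EC100 | replicates = n 1 | signal = Fluo-8 fluorescence, 5 s baseline then 140 s kinetic read | measure = percent activation vs PEA EC100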
Active calls of the source: *; / = not tested or not shown.

SMILES	CHO parental Ca	OX1R antag-1	TAAR1 antag	OX1R antag-2	GPR7 antag	TAAR1 ag
CC1=C/C(=N\OS(=O)(=O)c2ccccc2)C(C(C)C)=CC1=O	45.2	37.3	/	51.1*	43.8*	/
COc1ccccc1CNS(=O)(=O)c1ccc(F)cc1Br	/	/	-22.4	/	/	3.5
O=[N+]([O-])c1ccc(Sc2ccccn2)nc1	2.0	72.7*	-32.9	0.4	-3.2	0.0
COc1ccc(C(=O)CSc2nnc(NC(=O)C3CC(=O)N(c4ccccc4C)C3)s2)cc1 (stereo not given)	-4.1	3.6	52.8*	-11.6	-4.2	8.6
CCOc1ccccc1N1CCN(C(=O)c2cc(S(=O)(=O)N3CCCCC3)ccc2C)CC1	-23.4	-3.7	54.6*	-15.7	/	27.8
CCOC(=O)c1cn(-c2c(Cl)cccc2Cl)c2cc(Cl)c([N+](=O)[O-])cc2c1=O	-9.7	52.3	29.8	-24.8	-7.4	9.8
CCOCCCNC(=O)c1oc2ccc3c(c2c1C)C(O)CC(C)(C)O3 (stereo not given)	/	/	-10.6	/	-11.2	2.8
CC(CCCC(C)(C)O)NC(=O)c1cc(COc2ccc3ncccc3c2)on1 (stereo not given)	24.5*	14.1	17.3	-11.5	-15.8	9.0
COc1ccc(CCNCC(O)COc2cccc(Br)c2)cc1 (stereo not given)	-27.0	27.6	-11.8	-46.7	-0.3	14.2
O=S(=O)(NCc1cc(-c2ccc(Cl)cc2)no1)c1ccccc1	2.3	17.8	4.9	4.1	-4.4	0.6
O=C1c2ccccc2C(=O)N1c1nccs1	/	/	-15.6	/	/	3.1
O=C(Cc1cccs1)NCCSc1c(-c2ccc(Cl)cc2)[nH]c2ccccc12	-3.2	13.8	49.0*	-19.8	19.2*	1.0
CCOc1ccc(Cn2ccnc2)cc1[N+](=O)[O-]	-7.6	18.7	-9.2	-5.7	-3.4	0.5
N=c1c(C(=O)NCC2CCCO2)cc2c(=O)n3ccccc3nc2n1Cc1cccnc1 (stereo not given)	2.1	73.0*	-0.5	-2.6	-4.7	0.3
Cc1cccc(-c2oc3ccccc3c2C#CCCO)c1	8.0	21.7	11.1	-13.0	-5.2	9.3
CC(=O)NC(c1cc(Cl)c2ccccc2c1O)C(C)C (stereo not given)	-7.8	39.9*	-2.8	0.2	/	6.9
COc1cccc(C(=O)Nc2nnc(-c3ccccc3)s2)c1OC	8.8	52.1*	31.8	4.3	1.6	4.5
O=C(c1ccccc1NS(=O)(=O)c1ccc([N+](=O)[O-])cc1[N+](=O)[O-])N1O[C@@H]2C=C[C@H]1C2	-8.0	45.6*	-11.7	-6.7	/	-0.5
CCOC(=O)c1cnc(-c2ccccc2)nc1Oc1cccc(Cl)c1	-1.7	13.8	-2.9	-19.9	-2.9	18.1
COc1ccccc1CCn1cnc(-c2cccc(Br)c2)c1C(C)C	/	/	16.7	/	/	27.0
COc1ccc(-c2n[nH]c(C)c2-c2cnn(-c3ccccc3)c2)c(O)c1C	-13.4	15.0	41.4	-13.0	-17.8	23.5
Nc1nc(CSC(=S)N2CCN(c3ccccc3)CC2)nc(Nc2ccc(F)cc2)n1	-16.3	24.8	-2.7	-13.7	-8.8	2.8
Cc1ccc(NC(=O)COC(=O)C2=COCCO2)c([N+](=O)[O-])c1	0.6	17.1	-26.3	-9.9	1.4	4.1
COc1cccc(NC(=S)NC(C)c2ccc(OC)c(OC)c2)c1 (stereo not given)	-10.8	75.1*	2.2	-15.6	-12.9	8.0
C[C@H]1COc2cc(NCCCN3CCOCC3)ccc2S(=O)(=O)N1	/	/	5.1	/	/	1.2
SMILES	CHO parental Ca	OX1R antag-1	TAAR1 antag	OX1R antag-2	GPR7 antag	TAAR1 ag
O=C(CCn1nc(-c2ccccc2)c2ccccc2c1=O)N1CCN(c2ccccc2)CC1	-25.6	62.5*	-4.3	12.5	-7.4	7.7
CCc1ccc(NC(=S)NCc2ccccc2)cc1	12.6	15.3	-20.2	-10.7	8.5	1.1
O=C(NCc1cccs1)C(NS(=O)(=O)c1cccc2nsnc12)c1ccccc1 (stereo not given)	-18.4	49.2*	-23.0	-26.8	11.2	0.4
COC(=O)c1ccccc1NC(=O)Cn1cnc2cc(C)c(C)cc21	-12.5	7.9	20.3	13.6	-3.4	16.2
CCC(=O)Nc1ccc(NC(=O)c2oc3ccccc3c2C)cc1	-10.3	47.1*	-2.1	-14.0	-15.2	14.1
COc1cccc(-c2oc3c(c2C(=O)OCCN(C)C)C(O)CCC3)c1 (stereo not given)	/	/	-19.0	/	/	1.0
CCn1ncc2c(=O)c(C(=O)c3ccccc3)c[nH]c21	/	/	9.1	/	/	-0.8
CCOC(=O)c1cnc(SCC(=O)Nc2cc(OC)ccc2OC)nc1N	33.8*	70.9	18.2	39.4	-2.8	7.9
O=C(Cc1cccs1)Nc1nnc(Cc2ccccc2)s1	-11.8	11.3	11.4	-28.2	-1.6	19.0
O=C1C=C(c2ccc3c(c2)OCO3)C[C@@H](c2ccc(F)cc2)C1	-3.3	6.9	-9.3	-2.8	/	9.3
Clc1ccc2[nH]c3c(N4CCC5(CC4)OCCO5)ncnc3c2c1	30.9	81.5*	/	23.7	9.8	/
Cc1ccc(OCCCCN2CCc3ccccc3C2)cc1	-21.3	14.5	-17.8	-34.4	-19.0	40.5*
COc1ccc(S(=O)(=O)n2ccnc2C)c(C)c1C	-8.8	-4.2	-3.1	-8.2	-13.2	-0.5
CCCCNc1cnn(-c2ccccc2)c(=O)c1Cl	-0.4	18.5	-0.2	-24.5	8.4	9.2
Cc1cccc(-n2c(C)cc(/C=C3\C(=N)N4N=C(CC(C)C)SC4=NC3=O)c2C)c1	-15.1	12.2	9.1	-1.7	-2.3	1.5
CC(=O)c1c(C)[nH]c(C(=O)OCC(=O)Nc2cc(Cl)ccc2[N+](=O)[O-])c1C	26.8*	48.4*	51.1*	-7.8	-0.4	16.3
CSc1nccn1CC(=O)Nc1ccc(F)cc1	40.8*	6.7	8.3	-11.8	3.6	1.8
CCOc1ccc(C(=O)Nc2cc(-c3nc4ccccc4[nH]3)ccc2Cl)cc1[N+](=O)[O-]	-6.4	67.7*	53.1*	-2.5	-11.0	8.4
COC(=O)c1ccc(NC(=O)CSc2nnc(-c3cccnc3)o2)cc1	-6.5	9.4	-1.2	-7.5	/	0.9
CC(C)C[C@H](NC(=O)c1ccccc1)C(=O)N1CCC[C@H]1C(=O)NCc1ccccc1	/	/	-24.8	/	/	8.5
COc1ccc(NC(=O)Cn2nnc(-c3ccccc3NS(=O)(=O)c3ccccc3)n2)cc1	42.8*	25.6	/	22.8	-4.6	/
C[C@@H]1CNC(=O)c2c(C(=O)Nc3ccc(CNC(=O)OC(C)(C)C)cc3)ncn21	/	/	50.5*	/	/	13.1
CC(=O)NCCNc1ccc([N+](=O)[O-])cc1C#N	6.1	67.1*	-4.1	4.7	-9.1	1.0

From PubChem BioAssay
